Measured values as given in ChEMBL document CHEMBL1135187, “The synthesis and effect of fluorinated chalcone derivatives on nitric oxide production” (Bioorg Med Chem Lett, 2002).
pIC50: −log10 of the molar value.

Columns and labels:
[1] = molecular target: T1, Nitric oxide synthase, inducible (Mus musculus) (UniProt P29477); experiment: Percent inhibition of Nitrite accumulation at a concentration of 10 uM was determined in RAW 264.7 cells; type: functional, cell-based
T1 sequence (whole entry): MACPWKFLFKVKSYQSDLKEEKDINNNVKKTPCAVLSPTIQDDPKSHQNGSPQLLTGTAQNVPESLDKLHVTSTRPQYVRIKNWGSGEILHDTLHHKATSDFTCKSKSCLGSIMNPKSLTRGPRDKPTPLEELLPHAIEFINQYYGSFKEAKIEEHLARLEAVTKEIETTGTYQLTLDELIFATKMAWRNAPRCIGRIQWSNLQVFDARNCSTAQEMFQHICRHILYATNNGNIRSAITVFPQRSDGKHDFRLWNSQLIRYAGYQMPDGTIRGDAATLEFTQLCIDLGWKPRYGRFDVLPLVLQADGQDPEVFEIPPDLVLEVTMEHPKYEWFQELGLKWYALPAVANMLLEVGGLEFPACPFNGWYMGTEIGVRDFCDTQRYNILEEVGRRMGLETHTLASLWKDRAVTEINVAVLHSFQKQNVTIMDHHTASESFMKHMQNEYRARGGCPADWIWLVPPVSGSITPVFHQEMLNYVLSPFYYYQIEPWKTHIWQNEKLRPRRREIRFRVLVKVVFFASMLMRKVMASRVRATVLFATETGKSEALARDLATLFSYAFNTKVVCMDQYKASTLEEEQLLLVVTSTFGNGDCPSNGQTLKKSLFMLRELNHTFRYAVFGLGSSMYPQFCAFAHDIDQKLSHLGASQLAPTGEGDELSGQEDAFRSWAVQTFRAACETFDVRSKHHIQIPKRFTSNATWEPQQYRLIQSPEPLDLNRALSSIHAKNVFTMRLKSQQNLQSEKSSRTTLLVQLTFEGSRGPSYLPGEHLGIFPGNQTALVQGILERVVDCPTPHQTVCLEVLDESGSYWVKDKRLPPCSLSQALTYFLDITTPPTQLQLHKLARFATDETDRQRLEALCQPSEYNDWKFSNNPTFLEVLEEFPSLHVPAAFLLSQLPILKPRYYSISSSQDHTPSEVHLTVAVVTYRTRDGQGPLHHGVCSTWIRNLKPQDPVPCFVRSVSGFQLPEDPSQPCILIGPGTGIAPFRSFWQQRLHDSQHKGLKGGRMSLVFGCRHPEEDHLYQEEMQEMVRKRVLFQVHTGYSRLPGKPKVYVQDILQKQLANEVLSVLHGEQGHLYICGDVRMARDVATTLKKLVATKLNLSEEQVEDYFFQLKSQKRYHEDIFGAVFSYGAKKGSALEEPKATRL
How it was run: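 Nitrite accumulation measured in RAW 264.7 cells at 2 × 10⁶/mL stimulated with E. coli LPS, with compound at 10 µM or vehicle, 37 °C, 20 h. Nitrite read fluorometrically against a sodium nitrite standard curve. Reported as mean±SEM % inhibition (n=6). One-way ANOVA followed by Dunnett's test.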

[2] = molecular target: T2, Nitric oxide synthase, inducible (Mus musculus, UniProt P29477); experiment: Inhibitory concentration required to produce 50% inhibition of the response was determined; range-0.150.47 uM; type: functional
T2 sequence (P29477 whole entry): T1 sequence (whole entry)
How it was run: (§1)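 Murine RAW 264.7 macrophages (DMEM, 10% FBS, 2 mM L-glutamine, penicillin/streptomycin) at 2 × 10⁶/mL co-incubated with E. coli LPS and test compound or vehicle, 37 °C, 20 h. Nitrite in the medium measured fluorometrically against a sodium nitrite standard curve. IC50 calculated from at least four significant concentrations and reported with 95% confidence limits. MTT reduction used to check cytotoxicity.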

[3] = molecular target: T2, Nitric oxide synthase, inducible; experiment: Inhibitory concentration required to produce 50% inhibition of the response was determined; range-0.461.81 uM; type: functional; how it was run: as §1
[4] = molecular target: T2, Nitric oxide synthase, inducible; experiment: Inhibitory concentration required to produce 50% inhibition of the response was determined; range-0.431.85 uM; type: functional; how it was run: as §1
[5] = molecular target: T2, Nitric oxide synthase, inducible; experiment: Inhibitory concentration required to produce 50% inhibition of the response was determined; range-0.541.16 uM; type: functional; how it was run: as §1
[6] = molecular target: T2, Nitric oxide synthase, inducible; experiment: Inhibitory concentration required to produce 50% inhibition of the response was determined; range-0.811.70 uM; type: functional; how it was run: as §1
[7] = molecular target: T2, Nitric oxide synthase, inducible; experiment: Inhibitory concentration required to produce 50% inhibition of the response was determined; range-0.431.12 uM; type: functional; how it was run: as §1
[8] = molecular target: T2, Nitric oxide synthase, inducible; experiment: Inhibitory concentration required to produce 50% inhibition of the response was determined; type: functional; how it was run: as §1

An inhibition [1] of 73.7% and a pIC50 [2] of 6.55 were found for `COc1cc(OC)c(OC)cc1/C=C/C(=O)c1ccccc1C(F)(F)F` in this work.
An inhibition [1] of 52.4% was found for `COc1ccc(/C=C/C(=O)c2ccc(F)cc2F)cc1OC` in this work.
A pIC50 [3] of 6.08 and an inhibition [1] of 77.5% were found for `COc1ccc(/C=C/C(=O)c2ccccc2C(F)(F)F)c(OC)c1` in this work.
A pIC50 [4] of 6.04 and an inhibition [1] of 99% were found for `COc1ccc(OC)c(/C=C/C(=O)c2ccccc2C(F)(F)F)c1` in this work.
An inhibition [1] of 75% and a pIC50 [5] of 5.74 were found for `COc1cc(OC)c(/C=C/C(=O)c2cccc(C(F)(F)F)c2)c(OC)c1` in this work.
An inhibition [1] of 49.3% was found for `COc1cc(OC)c(OC)cc1/C=C/C(=O)c1ccc(C(F)(F)F)cc1` in this work.
An inhibition [1] of 76.3% and a pIC50 [6] of 5.99 were found for `COc1cc(OC)c(/C=C/C(=O)c2ccccc2C(F)(F)F)c(OC)c1` in this work.
An inhibition [1] of 63.9% was found for `COc1cc(OC)c(/C=C/C(=O)c2ccc(F)cc2)c(OC)c1` in this work.
An inhibition [1] of 81.7% and a pIC50 [7] of 6.19 were found for `COc1cc(OC)c(OC)cc1/C=C/C(=O)c1ccc(F)cc1F` in this work.
An inhibition [1] of 55.7% was found for `COc1ccc(/C=C/C(=O)c2ccc(F)cc2)c(OC)c1` in this work.
An inhibition [1] of 55.8% was found for `COc1cc(/C=C/C(=O)c2ccc(C(F)(F)F)cc2)cc(OC)c1OC` in this work.
An inhibition [1] of 46.8% was found for `COc1ccc(/C=C/C(=O)c2ccc(C(F)(F)F)cc2)c(OC)c1` in this work.
An inhibition [1] of 60.1% was found for `COc1ccc(OC)c(/C=C/C(=O)c2ccc(C(F)(F)F)cc2)c1` in this work.
An inhibition [1] of 26.7% was found for `COc1cc(OC)c(OC)cc1/C=C/C(=O)c1cccc(C(F)(F)F)c1` in this work.
A pIC50 [8] of 7.52 and an inhibition [1] of 94.1% were found for `COc1cc(/C=C/C(=O)c2ccc(F)cc2)cc(OC)c1OC` in this work.
An inhibition [1] of 43.6% was found for `COc1cc(OC)c(/C=C/C(=O)c2ccc(C(F)(F)F)cc2)c(OC)c1` in this work.
An inhibition [1] of 59% was found for `COc1cc(OC)c(/C=C/C(=O)c2ccc(F)cc2F)c(OC)c1` in this work.
